Results as given in ChEMBL document CHEMBL1145628, “New tetrazole-based selective anandamide uptake inhibitors” (Bioorg Med Chem Lett, 2008).
pEC50, pIC50, pKi: −log10 of the molar value.

Key:
[1] = target: T1, Diacylglycerol lipase-alpha (Homo sapiens, UniProt Q9Y4D2); assay: Inhibition of human DAGLalpha mediated sn-1-[14C]oleoyl-2-arachidonoyl-glycerol hydrolysis to 2-AG in COS cell
T1 sequence (Q9Y4D2 whole entry): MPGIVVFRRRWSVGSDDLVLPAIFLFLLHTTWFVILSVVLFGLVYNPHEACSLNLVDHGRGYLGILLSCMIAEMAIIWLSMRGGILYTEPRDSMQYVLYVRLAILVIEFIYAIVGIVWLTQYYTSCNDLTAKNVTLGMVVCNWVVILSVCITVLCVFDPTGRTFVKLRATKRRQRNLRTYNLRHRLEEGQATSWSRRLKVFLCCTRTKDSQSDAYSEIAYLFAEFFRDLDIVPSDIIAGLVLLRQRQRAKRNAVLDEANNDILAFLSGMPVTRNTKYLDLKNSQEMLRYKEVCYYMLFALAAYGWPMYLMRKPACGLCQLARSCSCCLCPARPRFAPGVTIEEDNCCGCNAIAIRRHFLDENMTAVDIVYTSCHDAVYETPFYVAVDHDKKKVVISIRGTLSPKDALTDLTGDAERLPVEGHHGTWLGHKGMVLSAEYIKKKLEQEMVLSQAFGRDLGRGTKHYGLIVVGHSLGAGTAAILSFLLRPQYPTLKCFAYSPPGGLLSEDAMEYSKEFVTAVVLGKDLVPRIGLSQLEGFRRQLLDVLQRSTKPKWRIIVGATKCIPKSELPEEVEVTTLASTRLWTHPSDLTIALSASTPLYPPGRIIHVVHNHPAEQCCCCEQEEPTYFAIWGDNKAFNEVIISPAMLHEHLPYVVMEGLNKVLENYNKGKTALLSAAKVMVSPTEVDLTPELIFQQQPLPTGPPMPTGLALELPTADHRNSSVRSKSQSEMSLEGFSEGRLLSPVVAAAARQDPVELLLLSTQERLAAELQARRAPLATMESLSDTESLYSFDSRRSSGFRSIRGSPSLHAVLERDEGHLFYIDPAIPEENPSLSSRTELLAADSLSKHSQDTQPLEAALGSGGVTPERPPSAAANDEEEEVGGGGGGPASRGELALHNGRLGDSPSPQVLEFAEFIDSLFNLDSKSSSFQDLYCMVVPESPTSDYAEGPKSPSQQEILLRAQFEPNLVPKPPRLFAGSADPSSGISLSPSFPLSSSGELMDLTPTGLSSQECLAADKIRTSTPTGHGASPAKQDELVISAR
Outline: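 Substrate: sn-1-[14C]oleoyl-2-arachidonoyl-glycerol. Conversion into 2-AG and [14C]oleic acid was followed using membranes of COS cells overexpressing human recombinant DAGLα; n = 4 means.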

[2] = target: T2, Transient receptor potential cation channel subfamily V member 1 (Homo sapiens, UniProt Q8NER1); assay: Agonist activity at human TRPV1 channel expressed in human HEK293 cells assessed as elevation in intracellular calcium flux; assay type: functional, cell-based
T2 sequence (Q8NER1 whole entry): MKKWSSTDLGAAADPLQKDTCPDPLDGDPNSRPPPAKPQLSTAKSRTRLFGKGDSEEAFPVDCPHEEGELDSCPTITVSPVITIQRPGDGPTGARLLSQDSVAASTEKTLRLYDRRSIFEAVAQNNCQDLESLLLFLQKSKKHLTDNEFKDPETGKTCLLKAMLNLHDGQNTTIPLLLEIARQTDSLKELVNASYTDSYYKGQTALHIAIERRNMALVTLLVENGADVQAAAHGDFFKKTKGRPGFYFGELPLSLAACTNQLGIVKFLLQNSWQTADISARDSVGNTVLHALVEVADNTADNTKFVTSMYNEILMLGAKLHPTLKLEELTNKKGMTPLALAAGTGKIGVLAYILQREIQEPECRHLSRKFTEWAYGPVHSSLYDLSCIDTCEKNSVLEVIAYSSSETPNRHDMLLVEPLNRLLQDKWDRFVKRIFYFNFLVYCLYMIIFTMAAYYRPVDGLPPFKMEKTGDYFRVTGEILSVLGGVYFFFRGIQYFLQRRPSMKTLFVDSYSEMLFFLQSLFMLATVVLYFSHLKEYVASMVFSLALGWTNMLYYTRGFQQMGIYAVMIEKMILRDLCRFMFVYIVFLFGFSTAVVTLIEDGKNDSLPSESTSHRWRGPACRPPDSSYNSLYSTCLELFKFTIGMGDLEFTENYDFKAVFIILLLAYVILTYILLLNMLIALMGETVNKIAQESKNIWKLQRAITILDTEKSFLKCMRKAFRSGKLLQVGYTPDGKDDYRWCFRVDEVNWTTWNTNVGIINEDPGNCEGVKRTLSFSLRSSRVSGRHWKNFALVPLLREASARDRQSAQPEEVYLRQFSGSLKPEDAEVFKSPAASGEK
Outline: (§1)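 HEK-293 cells overexpressing TRPV1 were used, with intracellular Ca2+ elevation as the read-out. The single-point value is the effect of 10 µM compound as percent of the Ca2+ response to 4 µM ionomycin. Data are means of 4 separate determinations.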

Cannabinoid receptor 2 = Cannabinoid receptor 2 (Homo sapiens, UniProt P34972); assay: Binding affinity to human CB2 receptor expressed in COS cells; assay type: cell-based
Sequence of Cannabinoid receptor 2 (P34972 whole entry): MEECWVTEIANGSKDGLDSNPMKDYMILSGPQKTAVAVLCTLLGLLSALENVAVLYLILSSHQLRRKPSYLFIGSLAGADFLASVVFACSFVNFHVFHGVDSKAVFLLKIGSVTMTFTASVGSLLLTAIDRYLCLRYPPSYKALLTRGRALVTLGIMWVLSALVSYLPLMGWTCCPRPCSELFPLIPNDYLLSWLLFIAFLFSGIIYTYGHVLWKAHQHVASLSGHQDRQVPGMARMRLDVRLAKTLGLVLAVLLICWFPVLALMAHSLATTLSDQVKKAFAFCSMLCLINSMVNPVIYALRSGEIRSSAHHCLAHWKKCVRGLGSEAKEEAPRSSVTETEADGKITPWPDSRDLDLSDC
Outline: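 Human CB2 receptor expressed by transfection in COS cells. Each value is the mean of 4 separate determinations.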

[3] = target: Transient receptor potential cation channel subfamily A member 1 (Rattus norvegicus, UniProt Q6RI86); assay: Agonist activity at rat TRPA1 channel expressed in human HEK293 cells assessed as elevation in intracellular calcium flux; assay type: functional, cell-based
Sequence of Transient receptor potential cation channel subfamily A member 1 (Q6RI86 whole entry): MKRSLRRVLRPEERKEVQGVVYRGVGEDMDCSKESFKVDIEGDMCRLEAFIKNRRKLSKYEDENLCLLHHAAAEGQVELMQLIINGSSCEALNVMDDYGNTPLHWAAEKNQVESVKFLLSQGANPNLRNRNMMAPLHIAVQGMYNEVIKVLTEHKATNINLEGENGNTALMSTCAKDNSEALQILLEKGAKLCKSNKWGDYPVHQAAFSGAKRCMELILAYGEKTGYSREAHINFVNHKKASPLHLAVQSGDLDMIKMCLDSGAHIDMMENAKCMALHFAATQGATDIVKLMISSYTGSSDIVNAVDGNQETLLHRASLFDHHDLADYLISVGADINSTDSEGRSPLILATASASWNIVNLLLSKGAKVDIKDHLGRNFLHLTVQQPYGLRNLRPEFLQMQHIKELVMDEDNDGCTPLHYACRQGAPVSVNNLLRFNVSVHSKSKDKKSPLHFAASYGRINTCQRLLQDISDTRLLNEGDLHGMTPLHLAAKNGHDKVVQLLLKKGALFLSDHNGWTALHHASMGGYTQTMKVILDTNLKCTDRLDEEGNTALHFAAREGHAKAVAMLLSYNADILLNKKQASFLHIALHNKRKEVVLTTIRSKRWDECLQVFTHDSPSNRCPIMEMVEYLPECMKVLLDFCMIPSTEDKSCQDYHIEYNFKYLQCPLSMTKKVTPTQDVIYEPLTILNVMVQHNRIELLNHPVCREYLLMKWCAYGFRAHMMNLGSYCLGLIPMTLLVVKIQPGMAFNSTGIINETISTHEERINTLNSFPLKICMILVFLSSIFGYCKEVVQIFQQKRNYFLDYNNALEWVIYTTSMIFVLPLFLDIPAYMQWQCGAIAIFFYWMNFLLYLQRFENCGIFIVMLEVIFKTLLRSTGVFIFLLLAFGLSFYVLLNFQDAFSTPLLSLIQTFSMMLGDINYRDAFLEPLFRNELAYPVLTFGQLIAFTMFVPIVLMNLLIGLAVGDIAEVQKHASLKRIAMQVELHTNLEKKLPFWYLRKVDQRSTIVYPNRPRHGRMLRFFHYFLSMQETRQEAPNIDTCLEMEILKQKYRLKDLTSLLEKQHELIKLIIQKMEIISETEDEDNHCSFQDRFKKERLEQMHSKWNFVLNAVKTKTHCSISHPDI
Outline: (§2)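 Stably rat TRPA1-transfected HEK-293 cells, grown 3 days, were loaded with 4 µM Fluo4-AM plus 0.02% Pluronic for 1 h at room temperature. They were washed and resuspended in Tyrode's buffer pH 7.4, and [Ca2+]i was read under stirring (ex 488/em 516 nm) before and after compound addition. EC50 is the half-maximal [Ca2+]i rise. Efficacy (100 µM compound) is expressed relative to 100 µM mustard oil; n = 4 means.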

RBL-2H3 = assay: Inhibition of [14C]anandamide uptake in rat RBL-2H3; assay type: functional, cell-based
Outline: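 Uptake of [14C]anandamide was measured in intact RBL-2H3 cells; means of n = 4.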

Cannabinoid receptor 1 = Cannabinoid receptor 1 (Homo sapiens, UniProt P21554); assay: Binding affinity to human CB1 receptor expressed in COS cells; assay type: cell-based
Sequence of Cannabinoid receptor 1 (P21554 whole entry): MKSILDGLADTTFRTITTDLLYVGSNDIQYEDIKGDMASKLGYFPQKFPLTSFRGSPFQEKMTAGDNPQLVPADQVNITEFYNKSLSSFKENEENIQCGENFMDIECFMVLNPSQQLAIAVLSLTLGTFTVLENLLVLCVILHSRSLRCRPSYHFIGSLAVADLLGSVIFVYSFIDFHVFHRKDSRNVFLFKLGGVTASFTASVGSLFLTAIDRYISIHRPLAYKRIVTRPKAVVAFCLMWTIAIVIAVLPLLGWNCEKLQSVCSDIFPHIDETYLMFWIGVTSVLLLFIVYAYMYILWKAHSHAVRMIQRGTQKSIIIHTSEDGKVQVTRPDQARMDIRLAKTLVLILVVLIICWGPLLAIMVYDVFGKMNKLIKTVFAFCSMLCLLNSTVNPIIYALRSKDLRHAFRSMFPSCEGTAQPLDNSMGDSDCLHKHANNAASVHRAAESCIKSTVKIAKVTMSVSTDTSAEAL
Outline: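 Tested at CB1 receptors in transfected COS cells; means of 4 separate determinations.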

[4] = target: T3, Fatty-acid amide hydrolase 1 (Rattus norvegicus, UniProt P97612); assay: Inhibition of rat brain FAAH mediated [14C]anandamide hydrolysis
T3 sequence (P97612 whole entry): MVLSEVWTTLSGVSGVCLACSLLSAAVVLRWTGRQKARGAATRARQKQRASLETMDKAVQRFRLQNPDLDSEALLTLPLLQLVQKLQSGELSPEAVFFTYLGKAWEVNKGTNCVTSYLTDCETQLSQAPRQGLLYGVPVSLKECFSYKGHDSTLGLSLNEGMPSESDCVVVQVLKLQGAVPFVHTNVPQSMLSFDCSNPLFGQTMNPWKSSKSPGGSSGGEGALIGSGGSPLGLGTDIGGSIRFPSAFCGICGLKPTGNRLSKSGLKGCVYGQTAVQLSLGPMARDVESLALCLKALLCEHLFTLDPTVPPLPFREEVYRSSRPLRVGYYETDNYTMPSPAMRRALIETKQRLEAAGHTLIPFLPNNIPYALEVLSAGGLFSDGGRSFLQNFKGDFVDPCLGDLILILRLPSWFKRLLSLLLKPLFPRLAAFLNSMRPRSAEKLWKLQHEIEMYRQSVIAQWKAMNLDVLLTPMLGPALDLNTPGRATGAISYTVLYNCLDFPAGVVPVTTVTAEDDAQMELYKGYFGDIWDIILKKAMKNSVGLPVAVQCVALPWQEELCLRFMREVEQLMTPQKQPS
Outline: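 Hydrolysis of [14C]anandamide was measured with rat brain membranes as the enzyme source; means of n = 4.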

[5] = target: Transient receptor potential cation channel subfamily A member 1 (Rattus norvegicus) (UniProt Q6RI86); assay: Agonist activity at rat TRPA1 channel expressed in human HEK293 cells assessed as elevation in intracellular calcium flux at 100 uM relative to mustard oil; assay type: functional, cell-based; outline: as §2
Sequence of Transient receptor potential cation channel subfamily A member 1 (Rattus norvegicus) (Q6RI86 whole entry): as the sequence (Q6RI86 whole entry) above

[6] = target: T2, Transient receptor potential cation channel subfamily V member 1; assay: Agonist activity at human TRPV1 channel expressed in human HEK293 cells assessed as elevation in intracellular calcium flux at 10 uM relative to ionomycin; assay type: functional, cell-based; outline: as §1
[7] = Inhibition of human MAGL mediated [14C]2-AG hydrolysis in COS cell; assay type: cell-based
Outline: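 Enzyme source was cytosolic fractions of COS cells (MAGL-expressing), with hydrolysis of [14C]2-AG as the read-out; means of 4 determinations.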

For `CC(C)Cn1nnnc1Cc1ccc(-c2ccccc2)cc1`, the pIC50 [1] was < 5.00, the pEC50 [2] was < 4.00 and the pKi (Cannabinoid receptor 2) was 5.11. For the same molecule, the pEC50 [3] was < 4.00, the pIC50 (RBL-2H3) was < 4.60 and the pKi (Cannabinoid receptor 1) was < 5.00. The pIC50 [4] was < 4.30, the Efficacy [5] was 50.8% and the Efficacy [6] was 4.7%. For the same molecule, the pIC50 [7] was < 5.00.
In the case of `CC(C)Cn1nnc(Cc2ccc(-c3ccccc3)cc2)n1`, the pIC50 [1] was < 5.00, the pEC50 [2] was 5.00 and the pKi (Cannabinoid receptor 2) was 5.33. The pEC50 [3] was 4.58, the pIC50 (RBL-2H3) was < 4.60 and the pKi (Cannabinoid receptor 1) was 5.80. The pIC50 [4] was < 4.30, the Efficacy [5] was 136% and the Efficacy [6] was 20.7%. For the same molecule, the pIC50 [7] was < 5.00.
For `COC(=O)Cn1nnnc1CNC(=O)c1ccc(-c2ccccc2)cc1`, the pIC50 [1] was < 5.00, the pEC50 [2] was 4.53 and the pKi (Cannabinoid receptor 2) was < 5.00. For the same molecule, the pEC50 [3] was < 4.00, the pIC50 (RBL-2H3) was < 4.60 and the pKi (Cannabinoid receptor 1) was < 5.00. The pIC50 [4] was < 4.30, the Efficacy [5] was 0% and the Efficacy [6] was 8.6%. For the same molecule, the pIC50 [7] was < 5.00.
In the case of `CC(=O)Cn1nnc(Cc2ccc(-c3ccccc3)cc2)n1`, the pIC50 [1] was < 5.00, the pEC50 [2] was < 4.00 and the pKi (Cannabinoid receptor 2) was 5.28. The pEC50 [3] was < 4.00, the pIC50 (RBL-2H3) was < 4.60 and the pKi (Cannabinoid receptor 1) was < 5.00. For the same molecule, the pIC50 [4] was < 4.30, the Efficacy [5] was 61.4% and the Efficacy [6] was 0%. For the same molecule, the pIC50 [7] was < 5.00.
For `COC(=O)Cn1nnnc1Cc1ccc(-c2ccccc2)cc1`, the pIC50 [1] was < 5.00, the pEC50 [2] was < 4.00 and the pKi (Cannabinoid receptor 2) was < 5.00. For the same molecule, the pEC50 [3] was < 4.00, the pIC50 (RBL-2H3) was 5.31 and the pKi (Cannabinoid receptor 1) was < 5.00. For the same molecule, the pIC50 [4] was < 4.30, the Efficacy [5] was 0% and the Efficacy [6] was 0%. The pIC50 [7] was < 5.00.
With `CN(C)C(=O)Cn1nnnc1Cc1ccc(-c2ccccc2)cc1` the pIC50 [1] was < 5.00, the pEC50 [2] was < 4.00 and the pKi (Cannabinoid receptor 2) was < 5.00. The pEC50 [3] was < 4.00, the pIC50 (RBL-2H3) was 5.29 and the pKi (Cannabinoid receptor 1) was < 5.00. For the same molecule, the pIC50 [4] was < 4.30, the Efficacy [5] was 0% and the Efficacy [6] was 4%. The pIC50 [7] was < 5.00.
With `CC(C)Cn1nnc(CNC(=O)c2ccc(-c3ccccc3)cc2)n1` the pIC50 [1] was < 5.00, the pEC50 [2] was 4.27 and the pKi (Cannabinoid receptor 2) was < 5.00. For the same molecule, the pEC50 [3] was < 4.00, the pIC50 (RBL-2H3) was < 4.60 and the pKi (Cannabinoid receptor 1) was < 5.00. For the same molecule, the pIC50 [4] was < 4.30, the Efficacy [5] was 0% and the Efficacy [6] was 10.2%. For the same molecule, the pIC50 [7] was < 5.00.
In the case of `CC(C)Cn1nnnc1CNC(=O)c1ccc(-c2ccccc2)cc1`, the pIC50 [1] was < 5.00, the pEC50 [2] was 4.82 and the pKi (Cannabinoid receptor 2) was < 5.00. For the same molecule, the pEC50 [3] was < 4.00, the pIC50 (RBL-2H3) was < 4.60 and the pKi (Cannabinoid receptor 1) was < 5.00. For the same molecule, the pIC50 [4] was < 4.30, the Efficacy [5] was 26.1% and the Efficacy [6] was 9.1%. The pIC50 [7] was < 5.00.
In the case of `CC(=O)Cn1nnc(CNC(=O)c2ccc(-c3ccccc3)cc2)n1`, the pIC50 [1] was < 5.00, the pEC50 [2] was < 4.00 and the pKi (Cannabinoid receptor 2) was < 5.00. For the same molecule, the pEC50 [3] was < 4.00, the pIC50 (RBL-2H3) was < 4.60 and the pKi (Cannabinoid receptor 1) was < 5.00. The pIC50 [4] was < 4.30, the Efficacy [5] was 14% and the Efficacy [6] was 0%. The pIC50 [7] was < 5.00.
In the case of `CC(=O)Cn1nnnc1CNC(=O)c1ccc(-c2ccccc2)cc1`, the pIC50 [1] was < 5.00, the pEC50 [2] was < 4.00 and the pKi (Cannabinoid receptor 2) was < 5.00. The pEC50 [3] was < 4.00, the pIC50 (RBL-2H3) was 4.90 and the pKi (Cannabinoid receptor 1) was < 5.00. For the same molecule, the pIC50 [4] was < 4.30, the Efficacy [5] was 0% and the Efficacy [6] was 7.7%. The pIC50 [7] was < 5.00.
